Consider 2 compounds from ChEMBL document CHEMBL4373712, “Bioactivatable Pseudotripeptidization of Cyclic Dipeptides To Increase the Affinity toward Oligopeptide Transporter 1 for Enhanced Oral Absorption: An Application to Cyclo(l-Hyp-l-Ser) (JBP485)” (J Med Chem, 2019).

pIC50: −log10 of the molar value.

In data set [1] the target is T1, Solute carrier family 22 member 3 (Homo sapiens, UniProt O75751).
T1 sequence (O75751 whole entry): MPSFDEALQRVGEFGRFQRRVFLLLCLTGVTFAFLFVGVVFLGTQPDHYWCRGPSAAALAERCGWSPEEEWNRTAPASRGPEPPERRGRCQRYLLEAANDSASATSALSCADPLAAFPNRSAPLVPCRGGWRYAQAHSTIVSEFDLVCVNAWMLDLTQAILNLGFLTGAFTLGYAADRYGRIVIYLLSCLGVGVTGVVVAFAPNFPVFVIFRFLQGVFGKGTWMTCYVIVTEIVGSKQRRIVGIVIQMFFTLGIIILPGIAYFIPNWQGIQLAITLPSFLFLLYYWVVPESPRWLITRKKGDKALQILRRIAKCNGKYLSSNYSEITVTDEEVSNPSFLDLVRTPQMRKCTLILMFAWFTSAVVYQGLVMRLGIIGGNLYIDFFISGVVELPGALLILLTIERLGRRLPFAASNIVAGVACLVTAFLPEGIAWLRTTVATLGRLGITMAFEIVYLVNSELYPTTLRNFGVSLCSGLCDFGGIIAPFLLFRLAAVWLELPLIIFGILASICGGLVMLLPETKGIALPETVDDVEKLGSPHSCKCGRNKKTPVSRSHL
The data set is described as follows: Substrate activity at OCT3 in human Caco2 cells assessed as protein-mediated drug uptake at 0.5 mM measured after 10 mins in absence of OCT1 substrate metformin by UPLC-MS/MS analysis. In kind it is ADME, cell-based. The note with it: caco-2, 10 min, 500 µM. The procedure, abridged: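 Caco-2 cells in 24-well plates took up 0.5 mM compound for 10 min at 37 °C, with or without 50 mM captopril ([…]) or metformin (OCT1-3 substrate). Cells were washed in ice-cold PBS and homogenised in water; lysate protein was measured and drug assayed by UPLC-MS/MS. n=3.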

The target in data set [2] is T2, Solute carrier family 15 member 1 (Homo sapiens, UniProt P46059).
T2 sequence (P46059 whole entry): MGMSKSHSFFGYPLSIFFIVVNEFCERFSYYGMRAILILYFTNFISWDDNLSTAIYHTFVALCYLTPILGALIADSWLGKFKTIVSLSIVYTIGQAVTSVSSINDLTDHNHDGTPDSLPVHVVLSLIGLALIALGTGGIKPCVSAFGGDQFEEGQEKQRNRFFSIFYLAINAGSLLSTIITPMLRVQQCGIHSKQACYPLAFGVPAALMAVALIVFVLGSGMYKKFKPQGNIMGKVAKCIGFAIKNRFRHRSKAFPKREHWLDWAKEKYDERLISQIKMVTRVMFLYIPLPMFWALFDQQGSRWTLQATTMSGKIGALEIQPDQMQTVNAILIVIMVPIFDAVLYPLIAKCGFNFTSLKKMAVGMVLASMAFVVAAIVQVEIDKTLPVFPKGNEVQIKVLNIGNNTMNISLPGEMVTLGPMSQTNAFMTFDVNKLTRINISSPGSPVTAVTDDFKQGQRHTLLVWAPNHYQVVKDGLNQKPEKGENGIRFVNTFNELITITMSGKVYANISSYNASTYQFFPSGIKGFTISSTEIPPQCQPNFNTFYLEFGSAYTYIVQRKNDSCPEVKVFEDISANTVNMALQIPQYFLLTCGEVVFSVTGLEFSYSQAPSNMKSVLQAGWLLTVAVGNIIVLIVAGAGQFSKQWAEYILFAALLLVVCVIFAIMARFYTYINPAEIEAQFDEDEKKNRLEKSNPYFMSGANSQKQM
The experiment in a line: Substrate activity at PEPT1 in human Caco2 cells assessed as inhibition of Gly-Sar uptake measured after 10 mins by UPLC-MS/MS analysis. In kind it is cell-based. An outline of the steps:
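Caco-2 cells with 0.5 mM Gly-Sar probe substrate and competitor at 0.5–50 mM. IC50 by nonlinear fitting; n=3.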

The target of data set [3] is T3, Solute carrier family 15 member 1 (Rattus norvegicus, UniProt P51574).
T3 sequence (P51574 whole entry): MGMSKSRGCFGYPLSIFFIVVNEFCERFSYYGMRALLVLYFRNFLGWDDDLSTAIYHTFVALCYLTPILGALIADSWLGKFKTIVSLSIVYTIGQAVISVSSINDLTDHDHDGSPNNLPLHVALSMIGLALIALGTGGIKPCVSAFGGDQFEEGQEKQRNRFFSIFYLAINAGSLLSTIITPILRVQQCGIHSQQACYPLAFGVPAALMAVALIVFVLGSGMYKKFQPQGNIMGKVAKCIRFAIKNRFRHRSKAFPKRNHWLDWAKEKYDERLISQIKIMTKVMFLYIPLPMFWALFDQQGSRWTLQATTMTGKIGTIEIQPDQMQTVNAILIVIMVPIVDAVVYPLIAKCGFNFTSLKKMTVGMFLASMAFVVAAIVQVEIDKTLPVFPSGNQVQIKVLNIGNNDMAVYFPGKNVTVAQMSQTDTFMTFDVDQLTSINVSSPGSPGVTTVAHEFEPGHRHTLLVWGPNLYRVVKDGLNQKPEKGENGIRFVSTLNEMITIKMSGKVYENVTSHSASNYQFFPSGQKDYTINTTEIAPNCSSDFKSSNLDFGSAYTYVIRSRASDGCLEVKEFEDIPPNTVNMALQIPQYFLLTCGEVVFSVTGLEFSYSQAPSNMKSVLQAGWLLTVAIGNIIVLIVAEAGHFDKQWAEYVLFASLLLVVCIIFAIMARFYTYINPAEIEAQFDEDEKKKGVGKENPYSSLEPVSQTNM
The experiment in a line: Ratio of compound effect for substrate activity at PEPT1 in Sprague-Dawley rat jejunum assessed as effective permeability in absence of non-metabolized PEPT1 substrate Gly-Sar to compound effect for substrate activity at PEPT1 in Sprague-Dawley rat jejunum assessed as effective permeability in presence of non-metabolized PEPT1 substrate Gly-Sar. Type of data set: ADME.

Data set [4] is described as follows: Half life in 0.1 M HCl at 5 mM by HPLC analysis. Type of data set: physicochemical. The procedure, abridged: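 Compound at 5 mM in 0.1 M HCl, pH 4.5 acetate buffer, pH 5.8/6.8/7.2 phosphate buffers, SGF (pH 1.2) and SIF (pH 6.8), prepared per Chinese Pharmacopoeia. Samples taken at 0-20 h and analyzed by HPLC-UV. k = 2.303×slope of log C versus time; t1/2 = 0.693/k.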

Data set [5] can be described thus: Apparent permeability across human Caco2 cells at 0.5 mM measured after 5 to 60 mins by UPLC-MS/MS analysis. In kind it is ADME, cell-based. As to conditions: caco-2, 500 µM; call rule not given here. The procedure, abridged:
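Caco-2 cells grown on 0.4 µm transwell inserts; monolayers used only with TEER >300 Ω/cm². Compound at 0.5 mM in apical pH 6.0 HBSS, basolateral pH 7.4 HBSS, 37 °C. Basolateral samples taken at 5, 15, 30, 45 and 60 min. Quantified by UPLC-MS/MS; Papp from steady-state flux, area and initial donor concentration. Three repeats.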
A general note: Caco-2 cells form a polarised layer with tight junctions and transporters.

Data set [6] has as its target T2, Solute carrier family 15 member 1. The experiment in a line: Substrate activity at PEPT1 in human Caco2 cells assessed as protein-mediated drug uptake at 0.5 mM measured after 10 mins in pH 7.4 HBSS buffer by UPLC-MS/MS analysis. Type of data set: ADME, cell-based. The note with it: caco-2, pH 7.4, 10 min, 500 µM. An outline of the steps: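 Caco-2 cells incubated 10 min with 0.5 mM compound in HBSS at pH 6.0 or pH 7.4, washed three times in ice-cold PBS pH 7.4, homogenised. Protein by DC assay; drug by UPLC-MS/MS; n=3.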

Broadly, the pIC50 is the IC50 on a negative log10 scale, so that one unit is a factor of ten. The term half-life denotes the time in which the quantity being followed falls by half. A lower half-life goes with fast loss. Take `O=C1N[C@@H](CO)C(=O)N2C[C@H](O)C[C@@H]12`: the Drug uptake result in data set [1] and in data set [6] was “Not Active” in each case. For the same compound, the pIC50 in data set [2] is 1.74. For the same compound, the Ratio in data set [3] is reported as 2.5. Also, in data set [4], the half-life at 5000 µM is > 20 h. Further, the Papp result in data set [5] was “Impermeable”.
Take `CC(C)[C@H](N)C(=O)OC[C@@H]1NC(=O)[C@@H]2C[C@@H](O)CN2C1=O`: the Drug uptake result in data set [1] and in data set [6] was “Not Active” in each case. Moreover, the pIC50 in data set [2] was 2.54. For the same compound, the Ratio in data set [3] is on record as 6.8. In addition, in data set [4], the half-life at 5000 µM was > 20 h. Besides, the Papp entry in data set [5] is given as “Permeable”.
